Assay outcomes from PubChem BioAssay.
Compounds with a hit are over-represented: about 4% of the library has one in this group of screens.
Pf gamet viab = late stage P. falciparum gametocyte viability inhibitors, primary screen, ATP luminescence, HTS; P. falciparum stage V gametocytes, 24 h; inhibition, % at 10.9 µM; actives 0.065% (n = 150,000);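 active = inhibition above the mean plus 3 SD of compounds within the control limits, set per campaign, cut at about 38% in these data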
bCat nuc transl = modulators of beta-catenin nuclear translocation, primary screen, imaging, HeLa cells, immunofluorescence, high-content | nuclear translocation activity, % at 5 µM | actives 0.3% (n = 190,000);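 active = nuclear translocation activity above 50% at 5 µM, with a well cell count of 50 or more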;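 also: per-cell ratio of nuclear to cytoplasmic median beta-catenin stain intensity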
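Test system: human HeLa cell line; Doses: 5 µM primary, 0.02–20 µM confirmation; Incubation: 24 h compound exposure, 37°C; Detection: beta-catenin immunofluorescence imaging with DAPI; Read-out: beta-catenin nuclear/cytoplasmic ratio, % activation.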
WT yeast gro inh = growth inhibition of WT strain, primary screen, mitochondrial fusion inhibitor project, WT and mutant strains, chemical genetic. mitochondrial fusion phenotypic screen. inhibition, % at 10 µM. actives 2.1% (n = 190,000). AID 1362, 2008; in the data active = inhibition above about 58%; tested in S. cerevisiae
KCC2 mod = KCC2 cotransporter modulators, thallium flux, primary screen, cell-based, HEK293 KCC2, FluoZin-2 fluorescence, MLSMR | Solute carrier family 12 member 5 (Homo sapiens), Q9H2X9 | KCC2 cells, thallium flux FluoZin-2 fluorescence | B-score of Tl+ flux slope (higher = more flux/activation; lower = inhibition) at 10 µM | actives 2.2% (n = 190,000);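 active = thallium flux slope and its plate-corrected score both differing from the plate sample mean at a set confidence after two filtering rounds, in either direction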;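 also: slope of fluorescence scaled to starting intensity during 10 to 20 s after thallium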
MT stabilizer = microtubule stabilizers in HeLa cells, primary screen, imaging, high-content imaging. HeLa tubulin immunostaining HCS, 24 h; share of cells brighter than vehicle mean+2SD. % tubulin-high responders, % at 10 µM. actives 0.83% (n = 200,000). AID 2205, 2009;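 active = plate Z-score above 3 for both tubulin-high and condensed-nucleus cell shares, with cell loss under 80%, at 10 µM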;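 also: anti alpha tubulin signal scored within the nucleus-defined area of each cell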
Hits are given with their value.

Results for COc1cnc(-c2ccccn2)nc1Oc1ccccc1Cl ?
Pf gamet viab: inactive; bCat nuc transl: inactive; WT yeast gro inh: 61; KCC2 mod: inactive; MT stabilizer: inactive

What do the screens show for `Cc1cccc2nc(-c3ccccc3)nc(N3CCC(O)(c4ccc(Cl)cc4)CC3)c12`?
bCat nuc transl: inactive; WT yeast gro inh: 68; KCC2 mod: inactive; MT stabilizer: inactive

How did c1ccc(CNc2ncnc3c2cnn3Cc2ccccc2)cc1 do in these assays?
Pf gamet viab: inactive; bCat nuc transl: inactive; WT yeast gro inh: inactive; KCC2 mod: inactive; MT stabilizer: 44

What do the screens show for `CCOC(=O)C1=C(CC)Nc2ccccc2N=C1NC(=O)c1oc2ccccc2c1C`?
Pf gamet viab: inactive; bCat nuc transl: inactive; WT yeast gro inh: inactive; KCC2 mod: inactive; MT stabilizer: inactive

How did C=C1C(=O)[C@@]23[C@H](O)C[C@@H]4C(C)(C)CC[C@H](O)[C@]4(C)[C@@H]2C[C@H](O)[C@@H]1[C@H]3O do in these assays?
WT yeast gro inh: inactive; KCC2 mod: inactive; MT stabilizer: inactive

Results for CCOC(=O)Cc1nc2cc(Cl)ccc2o1 ?
Pf gamet viab: inactive; bCat nuc transl: inactive; WT yeast gro inh: inactive; KCC2 mod: inactive; MT stabilizer: inactive

What do the screens show for `Cc1ccc(-n2c(C)cc(C)c(C#N)c2=O)cc1`?
bCat nuc transl: inactive; WT yeast gro inh: inactive; KCC2 mod: inactive; MT stabilizer: inactive

How did Cc1ccccc1N1CCN(C2=NC(=O)/C(=C\c3cccs3)S2)CC1 do in these assays?
Pf gamet viab: inactive; bCat nuc transl: inactive; WT yeast gro inh: 64; KCC2 mod: inactive; MT stabilizer: 9.4

How did CCOC(=O)Cn1c(=NC(=O)C2COc3ccccc3O2)sc2cc(S(N)(=O)=O)ccc21 (stereo unspecified) do in these assays?
Pf gamet viab: inactive; bCat nuc transl: inactive; WT yeast gro inh: inactive; KCC2 mod: inactive; MT stabilizer: inactive

How did O=[N+]([O-])c1ccc(COc2ccc(-c3[nH]ncc3-c3ccc(Cl)cc3)c(O)c2)cc1 do in these assays?
Pf gamet viab: inactive; bCat nuc transl: inactive; WT yeast gro inh: 94; KCC2 mod: inactive; MT stabilizer: inactive

Results for CC1CCc2c(sc3nc(CN4CCOCC4)nc(N4CCc5ccccc5C4)c23)C1 (stereo unspecified) ?
bCat nuc transl: inactive; WT yeast gro inh: inactive; KCC2 mod: inactive; MT stabilizer: inactive

How did COc1cc(NC(=O)C(=O)NNC(=O)C2CCCCC2)c(OC)cc1Cl do in these assays?
Pf gamet viab: inactive; bCat nuc transl: inactive; WT yeast gro inh: inactive; KCC2 mod: 51; MT stabilizer: inactive

What do the screens show for `CC(C(=O)Nc1ccccc1-c1ccccc1)N(C)Cc1nc2ccccc2c(=O)[nH]1` (stereo unspecified)?
bCat nuc transl: inactive; WT yeast gro inh: inactive; KCC2 mod: inactive; MT stabilizer: 24

How did CCOc1ccc2cc(C#N)c(SCC(=O)NC(C)CC)nc2c1 (stereo unspecified) do in these assays?
bCat nuc transl: inactive; WT yeast gro inh: inactive; KCC2 mod: inactive; MT stabilizer: 44

How did CCOC(=O)c1sc(C)c(C(=O)NC2CCCCC2)c1N do in these assays?
bCat nuc transl: 118.5; WT yeast gro inh: inactive; KCC2 mod: inactive; MT stabilizer: inactive

How did CCC(c1nnnn1C(C)(C)C)N1CCN(C2CCCC2)CC1 (stereo unspecified) do in these assays?
Pf gamet viab: inactive; bCat nuc transl: inactive; WT yeast gro inh: inactive; KCC2 mod: inactive; MT stabilizer: inactive

How did Nc1cccc(CCc2nc3cc4ccccc4cc3[nH]2)c1 do in these assays?
bCat nuc transl: 81; WT yeast gro inh: inactive; KCC2 mod: inactive; MT stabilizer: inactive

Results for COc1cc2c(cc1OC)CN(C(=S)Nc1ccc(C)cc1C)CC2 ?
Pf gamet viab: 47.5; bCat nuc transl: inactive; WT yeast gro inh: inactive; KCC2 mod: inactive; MT stabilizer: inactive

How did O=C1C(=O)N(CCO)C(c2ccc(Br)cc2)/C1=C(\O)c1ccccc1 (stereo unspecified) do in these assays?
Pf gamet viab: inactive

What do the screens show for `O=C(CCN1C(=O)/C(=C\c2cccs2)SC1=S)NC1=NCCS1`?
Pf gamet viab: inactive; bCat nuc transl: inactive; WT yeast gro inh: 75.6; KCC2 mod: inactive; MT stabilizer: inactive

Results for CCCCN1C(=O)NC(NC(=O)c2ccco2)(C(F)(F)F)C1=O (stereo unspecified) ?
Pf gamet viab: inactive; bCat nuc transl: inactive; WT yeast gro inh: inactive; KCC2 mod: inactive; MT stabilizer: inactive

How did CCc1ccccc1NC(=S)N(Cc1cccs1)C1CCCC1 do in these assays?
Pf gamet viab: inactive; bCat nuc transl: inactive; WT yeast gro inh: 71; KCC2 mod: inactive; MT stabilizer: inactive

How did CCCc1[nH]n(-c2ccc(F)cc2)c(=O)c1C=NCC1CCCO1 (stereo unspecified) do in these assays?
bCat nuc transl: inactive; WT yeast gro inh: inactive; KCC2 mod: inactive; MT stabilizer: inactive

Results for COc1cc(C2C(C#N)=C(N)Oc3cc(O)ccc32)cc(OC)c1OC (stereo unspecified) ?
WT yeast gro inh: inactive; KCC2 mod: inactive; MT stabilizer: 21

What do the screens show for `O=C(Nc1ccccc1)c1cc2ccc3ccccc3c2s1`?
Pf gamet viab: inactive; bCat nuc transl: inactive; KCC2 mod: inactive

What do the screens show for `CCOC(=O)/C(=C\c1ccc(OC(F)F)cc1)C1=Nn2c(nnc2-c2ccc(Cl)cc2)SC1`?
WT yeast gro inh: 71; KCC2 mod: inactive; MT stabilizer: inactive

How did CCC(c1nnnn1C(C)(C)C)N1CCN(c2cc(Cl)ccc2C)CC1 (stereo unspecified) do in these assays?
Pf gamet viab: inactive; bCat nuc transl: inactive; WT yeast gro inh: 72.7; KCC2 mod: inactive; MT stabilizer: inactive

How did CC1=CC(C)(C)N(S(=O)(=O)c2ccc(C)cc2)c2ccc(C)cc21 do in these assays?
WT yeast gro inh: 63.0; KCC2 mod: inactive; MT stabilizer: inactive

Results for O=c1cc(-c2ccccc2)[nH]c2ccccc12 ?
bCat nuc transl: 193.3; MT stabilizer: 31.8

How did COc1ccc(-c2cn(CCO)c(CCN)n2)cc1 do in these assays?
Pf gamet viab: inactive

What do the screens show for `COC(=O)Cc1ccc(N(Cc2ccccc2F)S(=O)(=O)c2ccc(Cl)cc2)cc1`?
Pf gamet viab: inactive; bCat nuc transl: inactive; WT yeast gro inh: 69; KCC2 mod: inactive; MT stabilizer: inactive

Results for CCN(CC)c1ccc2c(C)c(Cl)c(=O)oc2c1 ?
Pf gamet viab: inactive; bCat nuc transl: inactive; WT yeast gro inh: inactive; KCC2 mod: inactive; MT stabilizer: inactive

What do the screens show for `CC(C)OC(=O)c1cc(C(=O)c2cc(Br)ccc2O)coc1=N`?
Pf gamet viab: inactive; bCat nuc transl: inactive; WT yeast gro inh: inactive; KCC2 mod: inactive; MT stabilizer: inactive

Results for O=C(NC1CC1)c1cc2c(F)cccc2s1 ?
Pf gamet viab: inactive; bCat nuc transl: inactive; WT yeast gro inh: inactive; KCC2 mod: inactive; MT stabilizer: inactive

What do the screens show for `O=C(/C=C/NNC(=O)c1ccccc1)c1ccc(Br)cc1`?
WT yeast gro inh: inactive; KCC2 mod: 8.8; MT stabilizer: inactive
